# Source: PubChem (several laboratories)
# WT yeast gro inh = growth inhibition of WT yeast, mitochondrial fusion screen | mitochondrial fusion phenotypic screen, WT strain | inhibition, % at 10 µM | 2.1% of 190,000 active | AID 1362; in the data active means inhibition above about 58%; tested in S. cerevisiae
# Rad51 HR inh = Rad51 (human) homologous recombination inhibition; Q06609; inhibition, % at 10 µM; hRad51 DNA strand exchange, fluorescence dequenching; 0.085% of 200,000 active;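 active means inhibition above 40% at the single screening dose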;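 further: 0% = DMSO control wells and 100% = blanks with heterologous ssDNA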
# Target sequence (Q06609 whole entry, looked up): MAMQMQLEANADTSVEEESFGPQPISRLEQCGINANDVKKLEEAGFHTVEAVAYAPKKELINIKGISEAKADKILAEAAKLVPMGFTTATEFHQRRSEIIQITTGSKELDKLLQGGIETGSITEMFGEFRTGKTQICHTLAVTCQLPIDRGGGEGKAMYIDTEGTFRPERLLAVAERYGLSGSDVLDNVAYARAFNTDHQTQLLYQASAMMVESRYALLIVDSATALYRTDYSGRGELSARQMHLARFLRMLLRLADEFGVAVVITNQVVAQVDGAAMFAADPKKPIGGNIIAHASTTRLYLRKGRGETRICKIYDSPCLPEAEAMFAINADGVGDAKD
#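 Material: hRad51 filaments on single-stranded DNA; Reagent: Donor/quencher-labelled 47-bp dsDNA substrate; Compound: 10 µM final, single point; Schedule: 37 °C 15-min filament assembly, 30-min compound preincubation, 15-min exchange; Technique: FRET fluorescence, excitation 485 nm, emission 520 nm; Benchmarks: control wells and blank wells on each plate.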
# PMI act hi M6P = PMI (human) activation, high substrate | activation factor at 20 µM | AID 1216 | coupled PMI enzyme assay, resazurin fluorescence, 20 min; hits give high values; 1 = untreated enzyme, 0 = substrate-free blank | P34949 | 0.34% of 190,000 active;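 active means activation factor of 2 or more at 20 µM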
#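 Test system: human phosphomannose isomerase with PGI, G6PDH, diaphorase coupling enzymes / Doses: 20 µM compound, 1% DMSO / Times: enzyme reaction with compound 20 min at room temperature / Measured by: Diaphorase-driven resazurin-to-resorufin fluorescence, excitation 544, emission 590 nm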
# Lmaj promast = reduces viability of Leishmania major promastigotes; AID 1063; 9% of 200,000 active; resazurin fluorescence viability; inhibition, % at 10 µM; in the data active means inhibition above about 50%;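 further: promastigotes grown with compound for 44 hours at 28 °C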
# Calpain2 inh = inhibitors of pig calpain II. purified calpain II, fluorogenic peptide substrate, 30 min. inhibition, % at 16 µM. 0.37% of 220,000 active;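 active means inhibition above about 50%, limit read from the data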
# PMI activator = phosphomannose isomerase (human) activation; activation factor at 20 µM; purified human PMI, coupled resazurin fluorescence, 20 min; hits give high values; 1 = vehicle control, 0 substrate-free wells; 0.005% of 190,000 active; P34949; AID 1214;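 active means activation factor of 2 or more at 20 µM, relative to plate controls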
# Starred values were filed as active, the others as inactive; i = inactive; · = not tested or not shown. A selection: hits, their analogues and other compounds. The true share with any hit is near 9.8%.
SMILES,WT yeast gro inh,Rad51 HR inh,PMI act hi M6P,Lmaj promast,Calpain2 inh,PMI activator
O=C1C2C(c3ccccc3)=NN(c3ccccc3)C2C(=O)N1c1ccccc1 (stereo not drawn),3,12,1,59*,-379,1
Cc1ccc(CNC(=O)CSCc2ccccc2)cc1,-17,4,0.9,-8,-23,0.9
CN1CCN(C(=S)c2cn(Cc3ccccc3)c3ccccc23)CC1,19,19,0.9,22,28,0.9
COc1ccccc1-c1cc(C(F)(F)F)nc(NCc2ccco2)n1,60*,-9,1,18,-15,1
O=C(COC(=O)c1cccc(S(=O)(=O)N2CCc3ccccc32)c1)Nc1ncc(Cl)cc1Cl,12,3,1,60*,-11,1.1
CN(C)/N=C/c1ccc(Sc2ccc([N+](=O)[O-])cc2[N+](=O)[O-])o1,7,·,0.8,-4,27,0.7
Cc1ccc(C(=O)Oc2cccc(-n3cnnn3)c2)cc1,19,-19,1,1,62*,1
Cc1c(Br)c([N+](=O)[O-])nn1CC(=O)NCC1CCCO1 (stereo not drawn),-9,-35,0.9,-1,15,0.9
COc1ccc(NC(=O)CS(=O)(=O)c2cn(CC(=O)N3CCOCC3)c3ccccc23)cc1,1,1,0.9,-6,-8,1
COC(=O)C1=C(C)NC(C)=C(C(=O)OC)C1c1ccc(-c2cccc(Cl)c2Cl)o1,34,18,1,79*,-69,1
OCC1(CC2CCCCO2)CCN(C/C=C/c2ccccc2)CC1 (stereo not drawn),12,-18,0.9,89*,15,0.9
Cc1ccc(-c2csc3nc(C)n(N)c(=O)c23)cc1,-4,0,1,-6,-1,1
CCOC(=O)c1c(CN(CC)CC)n(C)c2cc(Br)c(O)cc12,·,·,·,·,-14,·
O=[N+]([O-])c1cc(C(F)(F)F)ccc1NCCc1c[nH]c2ccc(O)cc12,79*,-5,0.7,3,52*,0.6
CCOc1cc(CNc2ccc(N3CCOCC3)cc2)cc(Br)c1OCC,16,·,0.9,-1,-11,0.9
COc1ccc(C(=O)Oc2c(C)occc2=O)cc1OC,14,5,1,-7,-20,0.9
N#CCC1c2ccccc2CCN1C(=O)Nc1ccc(Cl)cc1 (stereo not drawn),4,4,0.9,12,40,0.9
C=CCN1C(c2ccccc2)=CS/C1=C(/C#N)c1nnc(N2CCOCC2)n1-c1ccccc1,-14,2,1,74*,2,1
CC(C)(C)S(=O)(=O)c1cnc(-c2ccc(Cl)cc2)nc1N,·,19,·,·,12,·
CN(C)C(=S)Nc1nc2ccccc2s1,74*,-103,0.7,16,18,0.4
CCOC(=O)N1CCN(C(=O)c2cn(CC)c3ccc(S(=O)(=O)N4CC(C)CC(C)C4)cc3c2=O)CC1 (stereo not drawn),-3,6,1.1,-7,-25,1
CCOC(=O)C[C@H]1c2cc(C(F)(F)F)ccc2S(=O)(=O)N1C(C)C,·,5,·,·,·,·
COc1ccc(C2CC(=O)C3=C(C2)Nc2ncnn2C3c2ccccc2)cc1 (stereo not drawn),15,-5,1,91*,12,0.9
CS(=O)(=O)NCc1ccc(C(=O)O)cc1,-8,15,1.1,0,4,1.2
COc1ccc(CCC(=O)N2CC(C)OC(C)C2)cc1 (stereo not drawn),-31,-2,0.9,-4,11,0.9
SMILES,WT yeast gro inh,Rad51 HR inh,PMI act hi M6P,Lmaj promast,Calpain2 inh,PMI activator
O=C(NCCCCCCNC(=O)c1cccs1)c1cccs1,5,3,·,1,16,·
CC(=O)c1ccc(OCC(O)CN(C)Cc2cccs2)cc1 (stereo not drawn),-7,-7,1,7,-4,0.9
COc1ccc(CC/C(=N\O)C2(O)CCCCC2)cc1,-8,-2,0.9,6,7,1
CC(NC(=O)N(Cc1ccccc1)Cc1ccc2c(c1)OCO2)(C(F)(F)F)C(F)(F)F,2,-1,0.9,94*,9,0.9
COc1cccc(OCC(=O)Nc2cc(Cl)ccc2Oc2ccccc2)c1,33,4,1,95*,9,0.9
O=C(Nc1cccc2ccccc12)c1cc2c(cc1Br)OCO2,·,6,·,·,-11,·
COc1cc(/C=C(\C#N)C(=O)Nc2cccc3ncccc23)ccc1O,8,-8,0.6,100*,-9,0.9
Cc1ccc(/C(N)=N/OC(=O)N2c3ccccc3Sc3ccccc32)cc1,·,3,·,100*,·,·
Cc1[nH]c2ccccc2c1C(=O)C(=O)NCc1cccs1,0,9,1,1,2,1
CC(C)Cn1c(SCC(=O)N2CCc3ccccc3C2)nc2cc(Cl)ccc2c1=O,14,-9,0.9,91*,14,0.9
O=C(O)CCC(=O)NCc1cn(-c2ccccc2)nc1-c1cccc(Br)c1,1,-5,0.9,59*,-21,0.9
Cc1ccc(S(=O)(=O)N2CCN(C(=O)CN3CCc4ccccc4C3)CC2)cc1,-3,·,1,88*,-14,0.9
CCOC(=O)c1ccc(N/C(=N\S(=O)(=O)c2ccccc2C)c2ccccc2)cc1,6,-13,0.9,88*,14,0.9
COc1ccc(C2CC(=O)C3=C(C2)Nc2ccccc2NC3c2coc3ccccc3c2=O)cc1OC (stereo not drawn),-15,-1,1,93*,-6,0.8
CNC(=S)N/N=C(\C)c1ccc(-n2ccnc2)cc1,24,-5,1,4,-16,0.9
O=C(COC(=O)c1ccc(NS(=O)(=O)c2ccc(F)c(F)c2)cc1)NCC1CCCO1 (stereo not drawn),-5,·,1.1,-5,10,1.1
COc1ccc(OC)c(C(c2nnnn2C2CCCC2)N2CCN(c3ccc(F)cc3)CC2)c1 (stereo not drawn),20,·,1,92*,15,0.9
Cc1csc2c(N(C)CCO)ncnc12,·,0,·,·,6,·
CC(=O)c1cccc(CN2CCN(C3CCCC3)C(CCO)C2)c1 (stereo not drawn),-3,-5,1,45,-1,0.9
COCCCNC(=O)c1cc(C)nn1-c1ccccc1,·,-25,·,·,-10,·
O=C(NC1CCN(Cc2ccccc2)CC1)C1CCN(S(=O)(=O)c2cccc3cccnc23)CC1,5,-2,1,-4,·,1
CC(C)(C)c1ccc(S(=O)(=O)Nc2cccc(C3OCCCO3)c2)cc1,45,3,0.9,86*,3,0.9
